Test results as given in PMC3780362 (Nuclear medicine and biology, 2009).

Legend:
5-HT1B receptor [1] = target: T1, 5-HT1B receptor (Macaca mulatta, UniProt F6SFA9); assay: Baseline brain PET imaging with [11C]P943; type: in vivo, Rhesus monkey
Outline: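 Rhesus monkeys (5-8 kg) were fasted overnight, given ketamine 10 mg/kg i.m. and glycopyrrolate, then kept on ~2% isoflurane and scanned on HRRT PET after a transmission scan. Tracer dose was 5-7 mCi. Bolus scan: one animal, 120 min list-mode acquisition. Bolus plus infusion scans: Kbol 150 min, four animals. BPND = mean ROI/cerebellum concentration over 70-100 min, minus 1.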

5-HT1B receptor [2] = target: T1, 5-HT1B receptor; assay: Binding saturability PET study; type: in vivo, Rhesus monkey; conditions: high SA
Outline: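 Self-block design: 2 anesthetized rhesus monkeys, each scanned on two days at high, medium and low specific activity by adding unlabeled test compound (12 scans). Dosing was 2 min i.v. bolus plus 118 min constant infusion, Kbol 150 min for high-SA scans. Net high SA at injection was 111.7 MBq/nmol. BPND = ROI/cerebellum equilibrium ratio over 70-100 min, minus 1.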

5-HT1B receptor [3] = target: T1, 5-HT1B receptor; assay: Binding selectivity PET study: blocking of [11C]P943 with GR127935; type: in vivo, Rhesus monkey
Outline: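 About three hours later came a second scan with GR127935 2 mg/kg i.v. bolus given before the tracer. Dose was 5.4 ± 0.7 mCi at 6.3 ± 0.9 mCi/nmol. BPND = ROI/cerebellum ratio from 70-100 min, minus 1, in control and blocked scans.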

5-HT1B = 5-HT1B (Homo sapiens, UniProt P28222); assay: NIMH Psychoactive Drug Screening Program binding; conditions: based on the in vitro data
5-HT1B, sequence (P28222 whole entry, species assumed): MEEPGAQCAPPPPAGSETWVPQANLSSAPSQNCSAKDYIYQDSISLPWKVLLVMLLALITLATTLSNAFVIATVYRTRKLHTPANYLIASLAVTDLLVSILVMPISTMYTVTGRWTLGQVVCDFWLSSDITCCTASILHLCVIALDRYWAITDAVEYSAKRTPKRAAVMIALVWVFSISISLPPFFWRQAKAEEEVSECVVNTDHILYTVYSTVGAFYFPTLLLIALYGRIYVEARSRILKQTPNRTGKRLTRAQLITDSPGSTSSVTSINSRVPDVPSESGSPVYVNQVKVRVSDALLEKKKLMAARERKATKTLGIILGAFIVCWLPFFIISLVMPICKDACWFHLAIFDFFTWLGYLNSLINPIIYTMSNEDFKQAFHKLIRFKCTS

human 5-HT1B receptor = conditions: selectivity; cited from earlier work
[4] = Mean of two monkeys, GR127935 2 mg/kg i.v.
[5] = Monkey#1, GR127935 2 mg/kg i.v.
[6] = Monkey#2, GR127935 2 mg/kg i.v.

T1 sequence (F6SFA9 1-390): as the sequence (P28222 whole entry, species assumed) above, with V20A, A35T, S45A, I105V, E198D, K301R, M337L counted along it

## COC(C)(C)c1ccc(N2CC[C@@H](Cc3ccccc3N3CCN(C)CC3)C2=O)cc1 [[^11C]P943, (R)-1-(4-(2-methoxypropan-2-yl)phenyl)-3-(2-(4-methylpiperazin-1-yl)benzyl)pyrrolidin-2-one]
5-HT1B receptor [1]; 2 hr baseline scan, bolus injection
  time of peak uptake in most brain regions: 10 to 30 min
5-HT1B receptor [1]; bolus plus infusion
  time at which equilibrium was reached in the brain: ~70 min
5-HT1B receptor [2]
  BPND at high specific activity, globus pallidus: 0.57
5-HT1B receptor [2]; highest value
  BPND at high specific activity, occipital cortex: 0.80
5-HT1B receptor [3]; before blockade, paired study
  BPND frontal cortex, control scan: 0.49
  BPND occipital, control scan: 0.71

## COc1ccc(NC(=O)c2ccc(-c3ccc(-c4noc(C)n4)cc3C)cc2)cc1N1CCN(C)CC1 [GR127935]
5-HT1B receptor [3]; [4]
  %Reduction in BPND Caudate: 62%
  %Reduction in BPND Cingulate: 64%
  %Reduction in BPND Frontal: 91%
  %Reduction in BPND Globus Pallidus: 73%
  %Reduction in BPND Insula: 53%
  %Reduction in BPND Occipital: 95%
  %Reduction in BPND Putamen: 40%
  %Reduction in BPND Thalamus: 75%
5-HT1B receptor [3]; [5]
  %Reduction in BPND Caudate: 78%
  %Reduction in BPND Cingulate: 66%
  %Reduction in BPND Frontal: 84%
  %Reduction in BPND Globus Pallidus: 80%
  %Reduction in BPND Insula: 61%
  %Reduction in BPND Occipital: 96%
  %Reduction in BPND Putamen: 47%
  %Reduction in BPND Thalamus: 76%
5-HT1B receptor [3]; [6]
  %Reduction in BPND Caudate: 45%
  %Reduction in BPND Cingulate: 61%
  %Reduction in BPND Frontal: 98%
  %Reduction in BPND Globus Pallidus: 66%
  %Reduction in BPND Insula: 45%
  %Reduction in BPND Occipital: 94%
  %Reduction in BPND Putamen: 33%
  %Reduction in BPND Thalamus: 74%
5-HT1B receptor [3]; after GR127935 2 mg/kg i.v.
  BPND frontal cortex after blockade: 0.06
  BPND occipital after blockade: 0.03

## COC(C)(C)c1ccc(N2CC[C@@H](Cc3ccccc3N3CCN(C)CC3)C2=O)cc1 [P943, R-1-[4-(2-methoxy-isopropyl)-phenyl]-3-[2-(4-methyl-piperazin-1-yl)benzyl]-pyrrolidin-2-one]
5-HT1B
  affinity for 5HT1B higher than for 5-HT1A receptors: 50-100 times
Human 5-HT1B receptor
  affinity for other 5-HT and non-5-HT receptors lower than for 5-HT1B: at least 100 fold
